# “And” between values parts separate entries of the source, which are not always exact repeats. Identical values can stand only once.
# Tests used:
# Mus musculus [1] = assay: Antitumor activity expressed as mean life span of nonsurvivors in days (T/C) was tested against Dalton's lymphoma at the dosage of 25 mg/kg (ip); 38/23; assay type: functional, organism-based; set-up: dose 25 mg/kg
# How it was run: (§1)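 Dalton's lymphoma: 2 × 10⁷ ascites cells were given ip to DbA mice, 18–20 g. A single ip dose in 0.89% saline followed on day two, with saline-injected controls. Mean life span was calculated excluding mice that survived 6 months or more. T/C% is the mean survival of treated mice, excluding tumour-free survivors, divided by the mean life span of untreated mice ×100.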
# Mus musculus [2] = assay: Antitumor activity expressed as %T/C was tested against fibrosarcoma at the dosage of 5 mg/Kg (sc); assay type: functional
# How it was run: (§2)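 Fibrosarcoma: 4 × 10⁶ cells were given sc to C₃H/He mice, 25–30 g. A single ip or sc dose in 0.89% saline followed on day three, with saline-injected controls. Mean life span of nonsurvivors excludes mice surviving 6 months or more, which were counted as tumour-free. T/C% is treated mean survival, excluding tumour-free survivors, divided by untreated mean life span ×100.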
# Mus musculus [3] = assay: Antitumor activity expressed as %T/C was tested against fibrosarcoma at the dosage of 10 mg/Kg (ip); assay type: functional; how it was run: as §2
# Mus musculus [4] = assay: Antitumor activity expressed as average body weight change was tested against fibrosarcoma at the dosage of 10 mg/kg (ip); assay type: functional, organism-based; set-up: dose 10 mg/kg
# How it was run: (§3)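 Fibrosarcoma-bearing C₃H/He mice (4 × 10⁶ cells sc) received a single ip or sc dose in 0.89% saline on day three after transplant; controls received saline. The day of injection was taken as day zero. Mice were weighed on alternate days up to 4 weeks. Values are average % weight change from the day of treatment to day 21.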
# Mus musculus [5] = assay: Antitumor activity against fibrosarcoma infected mice at the dosage of 25 mg/kg (sc) and expressed as no. of mice injected; T/C= 8/6; assay type: functional, organism-based; set-up: dose 25 mg/kg
# Mus musculus [6] = assay: Antitumor activity expressed as average body weight change was tested against fibrosarcoma at the dosage of 5 mg/kg (sc); assay type: functional; how it was run: as §3
# Mus musculus [7] = assay: Antitumor activity expressed as mean life span of nonsurvivors in days (T/C) was tested against fibrosarcoma at the dosage of 10 mg/kg (sc); 41/28; assay type: functional, organism-based; set-up: dose 10 mg/kg; how it was run: as §2
# Mus musculus [8] = assay: Antitumor activity expressed as the no. of mice surviving >6 months was tested against fibrosarcoma at the dosage of 25 mg/kg (ip); assay type: functional
# How it was run: (§4)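 Fibrosarcoma was established by sc inoculation of 4 × 10⁶ cells in mice. On day 3 they received a single ip or sc injection of compound freshly suspended in 0.89% saline, with 5–10 mice per group. The count is of mice surviving 6 months or more after treatment, scored as tumor-free, with the percentage of the group also given.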
# Mus musculus [9] = assay: Antitumor activity expressed as mean life span of nonsurvivors in days (T/C) was tested against fibrosarcoma at the dosage of 5 mg/kg (sc); 30/27; assay type: functional, organism-based; set-up: dose 5 mg/kg; how it was run: as §2
# Mus musculus [10] = assay: Antitumor activity against Dalton's lymphoma infected mice at the dosage of 2 mg/kg (ip) and expressed as no. of mice injected; T/C= 5/5; assay type: functional
# Mus musculus [11] = assay: Antitumor activity expressed as mean life span of nonsurvivors in days (T/C) was tested against fibrosarcoma at the dosage of 50 mg/kg (ip); 37/28; assay type: functional, organism-based; set-up: dose 50 mg/kg; how it was run: as §2
# Mus musculus [12] = assay: Antitumor activity against fibrosarcoma infected mice at the dosage of 10 mg/kg (ip) and expressed as no. of mice injected; T/C= 8/8; assay type: functional, organism-based; set-up: dose 10 mg/kg
# Mus musculus [13] = assay: Antitumor activity against Dalton's lymphoma infected mice at the dosage of 10 mg/kg (ip) and expressed as no. of mice injected; T/C= 5/5; assay type: functional
# Mus musculus [14] = assay: Antitumor activity expressed as %T/C was tested against Dalton's lymphoma at the dosage of 25 mg/Kg (ip); assay type: functional; how it was run: as §1
# Mus musculus [15] = assay: Antitumor activity expressed as %T/C was tested against fibrosarcoma at the dosage of 25 mg/Kg (sc); assay type: functional; how it was run: as §2
# Mus musculus [16] = assay: Antitumor activity against Dalton's lymphoma infected mice at the dosage of 25 mg/kg (ip) and expressed as no. of mice injected; T/C= 5/5; assay type: functional
# Mus musculus [17] = assay: Antitumor activity against fibrosarcoma infected mice at the dosage of 25 mg/kg (ip) and expressed as no. of mice injected; T/C= 7/7; assay type: functional, organism-based; set-up: dose 25 mg/kg
# Mus musculus [18] = assay: Antitumor activity expressed as the no. of mice surviving >6 months was tested against fibrosarcoma at the dosage of 5 mg/kg (ip); assay type: functional; how it was run: as §4
# Mus musculus [19] = assay: Antitumor activity expressed as mean life span of nonsurvivors in days (T/C) was tested against fibrosarcoma at the dosage of 25 mg/kg (sc); 39/29; assay type: functional, organism-based; set-up: dose 25 mg/kg; how it was run: as §2
# Mus musculus [20] = assay: Antitumor activity expressed as average body weight change was tested against fibrosarcoma at the dosage of 25 mg/kg (sc); assay type: functional; how it was run: as §3
# Mus musculus [21] = assay: Antitumor activity expressed as average body weight change was tested against fibrosarcoma at the dosage of 25 mg/kg (ip); assay type: functional, organism-based; set-up: dose 25 mg/kg; how it was run: as §3
# Mus musculus [22] = assay: Antitumor activity against fibrosarcoma infected mice at the dosage of 10 mg/kg (sc) and expressed as no. of mice injected; T/C= 8/7; assay type: functional
# Mus musculus [23] = assay: Antitumor activity expressed as average body weight change was tested against fibrosarcoma at the dosage of 5 mg/kg (ip); assay type: functional, organism-based; set-up: dose 5 mg/kg; how it was run: as §3
# Mus musculus [24] = assay: Antitumor activity expressed as %T/C was tested against fibrosarcoma at the dosage of 25 mg/Kg (ip); assay type: functional; how it was run: as §2
# Mus musculus [25] = assay: Antitumor activity expressed as mean life span of nonsurvivors in days (T/C) was tested against fibrosarcoma at the dosage of 10 mg/kg (ip); 35/27; assay type: functional, organism-based; set-up: dose 10 mg/kg; how it was run: as §2
# Mus musculus [26] = assay: Antitumor activity expressed as average body weight change was tested against fibrosarcoma at the dosage of 50 mg/kg (ip); assay type: functional, organism-based; set-up: dose 50 mg/kg; how it was run: as §3
# Mus musculus [27] = assay: Antitumor activity expressed as %T/C was tested against Dalton's lymphoma at the dosage of 2 mg/Kg (ip); assay type: functional; how it was run: as §1
# Mus musculus [28] = assay: Antitumor activity expressed as mean life span of nonsurvivors in days (T/C) was tested against Dalton's lymphoma at the dosage of 2 mg/kg (ip); 24/23; assay type: functional, organism-based; set-up: dose 2 mg/kg; how it was run: as §1
# Mus musculus [29] = assay: Antitumor activity expressed as %T/C was tested against fibrosarcoma at the dosage of 10 mg/Kg (sc); assay type: functional; how it was run: as §2
# Mus musculus [30] = assay: Antitumor activity expressed as mean life span of nonsurvivors in days (T/C) was tested against fibrosarcoma at the dosage of 5 mg/kg (ip); 34/26; assay type: functional, organism-based; set-up: dose 5 mg/kg; how it was run: as §2
# Mus musculus [31] = assay: Antitumor activity expressed as %T/C was tested against Dalton's lymphoma at the dosage of 10 mg/Kg (ip); assay type: functional; how it was run: as §1
# Mus musculus [32] = assay: Antitumor activity expressed as %T/C was tested against fibrosarcoma at the dosage of 5 mg/Kg (ip); assay type: functional; how it was run: as §2
# Mus musculus [33] = assay: Antitumor activity expressed as the no. of mice surviving >6 months was tested against fibrosarcoma at the dosage of 50 mg/kg (ip); assay type: functional; how it was run: as §4
# Mus musculus [34] = assay: Antitumor activity expressed as mean life span of nonsurvivors in days (T/C) was tested against Dalton's lymphoma at the dosage of 10 mg/kg (ip); 30/23; assay type: functional, organism-based; set-up: dose 10 mg/kg; how it was run: as §1
# Mus musculus [35] = assay: Antitumor activity against fibrosarcoma infected mice at the dosage of 5 mg/kg (sc) and expressed as no. of mice injected; T/C= 6/6; assay type: functional, organism-based; set-up: dose 5 mg/kg
# Mus musculus [36] = assay: Antitumor activity expressed as average body weight change was tested against fibrosarcoma at the dosage of 10 mg/kg (sc); assay type: functional; how it was run: as §3
# Mus musculus [37] = assay: Antitumor activity against fibrosarcoma infected mice at the dosage of 50 mg/kg (ip) and expressed as no. of mice injected; T/C= 10/6; assay type: functional, organism-based; set-up: dose 50 mg/kg
# Mus musculus [38] = assay: Antitumor activity expressed as mean life span of nonsurvivors in days (T/C) was tested against fibrosarcoma at the dosage of 25 mg/kg (ip); 33/25; assay type: functional, organism-based; set-up: dose 25 mg/kg; how it was run: as §2
# Mus musculus [39] = assay: Antitumor activity against fibrosarcoma infected mice at the dosage of 5 mg/kg (ip) and expressed as no. of mice injected; T/C= 8/8; assay type: functional, organism-based; set-up: dose 5 mg/kg
# Mus musculus [40] = assay: Antitumor activity expressed as %T/C was tested against fibrosarcoma at the dosage of 50 mg/Kg (ip); assay type: functional; how it was run: as §2
substance,measurement,setting,value
Copper(II) Complex,T/C,Mus musculus [1],38 days
same,T/C,Mus musculus [2],111%
same,T/C,Mus musculus [3],130%
same,Average body weight change,Mus musculus [4],18.3%
same,T/C,Mus musculus [5],8
same,Average body weight change,Mus musculus [6],19.4%
same,T/C,Mus musculus [7],41 days
same,No. of mice surviving >6 months,Mus musculus [8],3 and 6
same,T/C,Mus musculus [9],30 days
same,T/C,Mus musculus [10],5
same,T/C,Mus musculus [11],37 days
same,T/C,Mus musculus [12],8
same,T/C,Mus musculus [13],5
same,T/C,Mus musculus [14],165%
same,T/C,Mus musculus [15],135%
same,T/C,Mus musculus [16],5
same,T/C,Mus musculus [17],7
same,No. of mice surviving >6 months,Mus musculus [18],2
same,T/C,Mus musculus [19],39 days
same,Average body weight change,Mus musculus [20],5.51%
same,Average body weight change,Mus musculus [21],12%
same,T/C,Mus musculus [22],8
same,Average body weight change,Mus musculus [23],15.5%
same,T/C,Mus musculus [24],132%
same,T/C,Mus musculus [25],35 days
same,Average body weight change,Mus musculus [26],8.51%
same,T/C,Mus musculus [27],104%
same,T/C,Mus musculus [28],24 days
same,T/C,Mus musculus [29],146%
same,T/C,Mus musculus [30],34 days
same,T/C,Mus musculus [31],130%
same,T/C,Mus musculus [32],131%
same,No. of mice surviving >6 months,Mus musculus [33],4
same,T/C,Mus musculus [34],30 days
same,T/C,Mus musculus [35],6
same,Average body weight change,Mus musculus [36],5.86%
same,T/C,Mus musculus [37],10
same,T/C,Mus musculus [38],33 days
same,T/C,Mus musculus [39],8
same,T/C,Mus musculus [40],132%
